Data reported in ChEMBL document CHEMBL3046016, “Antifeedant and growth inhibitory effects of some neo-clerodane diterpenoids isolated from Clerodendron species (Verbenaceae) on Earias vitella and Spodoptera litura” (2003).

How the values were obtained:
Assay type in all cases: functional
Earias vittella [1] = assay: Insecticidal activity against pupal stage of Earias vitella assessed as pupal mortality at 10 ug/cm3 administered through artificial diet containing Abelmoschus esculentus seed powder (reference value: 8%)
Earias vittella [2] = assay: Insecticidal activity against third-instar larval stage of Earias vitella assessed as larval mortality at 10 ug/cm3 administered through artificial diet containing Abelmoschus esculentus seed powder (reference value: 4%)
Earias vittella [3] = assay: Insecticidal activity against third-instar larval stage of Earias vitella assessed as total larval duration time at 5 ug/cm3 administered through artificial diet containing Abelmoschus esculentus seed powder (reference value: 8.2 +/- 0.48 days)
Earias vittella [4] = assay: Insecticidal activity against pupal stage of Earias vitella assessed as pupal duration time at 10 ug/cm3 administered through artificial diet containing Abelmoschus esculentus seed powder (reference value: 6.4 +/- 0.21 days)
Earias vittella [5] = assay: Insecticidal activity against pupal stage of Earias vitella assessed as pupal weight at 5 ug/cm3 administered through artificial diet containing Abelmoschus esculentus seed powder (reference value: 88.2 +/- 4.01 mg)
Spodoptera litura [6] = assay: Insecticidal activity against adult Spodoptera litura in compound-treated castor leaves assessed as adult emergence at 10 ug/cm2 relative to control
Earias vittella [7] = assay: Insecticidal activity against adult Earias vitella assessed as adult deformity at 10 ug/cm3 administered through artificial diet containing Abelmoschus esculentus seed powder (reference value: 4%)
Spodoptera litura [8] = assay: Insecticidal activity against third-instar larval stage of Spodoptera litura in compound-treated castor leaves assessed as total larval duration time at 5 ug/cm2 (reference value: 12.4 +/- 0.48 days)
Spodoptera litura [9] = assay: Antifeedant activity against third-instar larval stage of Spodoptera litura in compound-treated castor leaves assessed as decrease in diet consumption at 10 ug/cm2 after 24 hr by no-choice leaf disk assay relative to acetone-treated control; set-up: scale not given: the % may be the effect or the level left
Summary of the method: (§1)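 Larvae were reared on castor leaves at 25 ± 2 °C. In a no-choice test, compound in acetone was painted on the abaxial side of castor leaf disks and air-dried. Five freshly molted third-instar larvae, starved 4 h, were placed per Petri dish with wet cotton. There were five replicates. After 24 h, consumed leaf area was read on a leaf area meter. %AF = 100 − (treated/control)×100.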

Earias vittella [10] = assay: Insecticidal activity against adult Earias vitella assessed as adult emergence at 10 ug/cm3 administered through artificial diet containing Abelmoschus esculentus seed powder (reference value: 88%)
Earias vittella [11] = assay: Insecticidal activity against pupal stage of Earias vitella assessed as pupal duration time at 5 ug/cm3 administered through artificial diet containing Abelmoschus esculentus seed powder (reference value: 6.4 +/- 0.21 days)
Spodoptera litura [12] = assay: Insecticidal activity against pupal stage of Spodoptera litura in compound-treated castor leaves assessed as pupal weight at 10 ug/cm2 (reference value: 302.4 +/- 5.9 mg)
Earias vittella [13] = assay: Insecticidal activity against pupal stage of Earias vitella assessed as pupal mortality at 5 ug/cm3 administered through artificial diet containing Abelmoschus esculentus seed powder (reference value: 8%)
Spodoptera litura [14] = assay: Antifeedant activity against third-instar larval stage of Spodoptera litura in compound-treated castor leaves assessed as decrease in diet consumption at 5 ug/cm2 after 24 hr by no-choice leaf disk assay relative to acetone-treated control; set-up: scale not given: the % may be the effect or the level left; summary of the method: as §1
Spodoptera litura [15] = assay: Insecticidal activity against third-instar larval stage of Spodoptera litura in compound-treated castor leaves assessed as larval mortality at 5 ug/cm2 relative to control
Earias vittella [16] = assay: Insecticidal activity against third-instar larval stage of Earias vitella assessed as larval mortality at 5 ug/cm3 administered through artificial diet containing Abelmoschus esculentus seed powder (reference value: 4%)
Earias vittella [17] = assay: Antifeedant activity against third-instar larval stage of Earias vitella assessed as decrease in diet consumption at 5 ug/cm3 administered through artificial diet containing Abelmoschus esculentus seed powder after 24 hr relative to acetone-treated control; set-up: scale not given: the % may be the effect or the level left
Summary of the method: (§2)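 Artificial diet was modified Klein medium with bhendi (Abelmoschus esculentus) seed powder in place of alfalfa. Compound in acetone was mixed into bhendi meal 12 h before diet preparation so the solvent evaporated. One 3 g diet cube was given to five freshly molted third-instar larvae in a muslin-covered container. After 24 h the cubes were weighed. %AF = 100 − (treated/control)×100.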

Spodoptera litura [18] = assay: Insecticidal activity against male adult Spodoptera litura in compound-treated castor leaves assessed as adult longevity time at 5 ug/cm2 (reference value: 9.4 +/- 0.48 days)
Earias vittella [19] = assay: Insecticidal activity against adult Earias vitella assessed as adult deformity at 5 ug/cm3 administered through artificial diet containing Abelmoschus esculentus seed powder (reference value: 4%)
Spodoptera litura [20] = assay: Insecticidal activity against adult Spodoptera litura in compound-treated castor leaves assessed as adult deformity at 10 ug/cm2 relative to control
Spodoptera litura [21] = assay: Insecticidal activity against pupal stage of Spodoptera litura in compound-treated castor leaves assessed as pupal duration time at 10 ug/cm2 (reference value: 9.2 +/- 0.74 days)
Earias vittella [22] = assay: Antifeedant activity against third-instar larval stage of Earias vitella assessed as decrease in diet consumption at 10 ug/cm3 administered through artificial diet containing Abelmoschus esculentus seed powder after 24 hr relative to acetone-treated control; set-up: scale not given: the % may be the effect or the level left; summary of the method: as §2
Spodoptera litura [23] = assay: Insecticidal activity against pupal stage of Spodoptera litura in compound-treated castor leaves assessed as pupal mortality at 10 ug/cm2 relative to control
Spodoptera litura [24] = assay: Insecticidal activity against female adult Spodoptera litura in compound-treated castor leaves assessed as adult longevity time at 5 ug/cm2 (reference value: 10 +/- 0.63 days)
Spodoptera litura [25] = assay: Insecticidal activity against adult Spodoptera litura in compound-treated castor leaves assessed as adult deformity at 5 ug/cm2 relative to control
Spodoptera litura [26] = assay: Insecticidal activity against third-instar larval stage of Spodoptera litura in compound-treated castor leaves assessed as larval mortality at 10 ug/cm2 relative to control
Spodoptera litura [27] = assay: Insecticidal activity against male adult Spodoptera litura in compound-treated castor leaves assessed as adult longevity time at 10 ug/cm2 (reference value: 9.4 +/- 0.48 days)
Earias vittella [28] = assay: Insecticidal activity against male adult Earias vitella assessed as adult longevity time at 10 ug/cm3 administered through artificial diet containing Abelmoschus esculentus seed powder (reference value: 8.2 +/- 0.4 days)
Spodoptera litura [29] = assay: Insecticidal activity against pupal stage of Spodoptera litura in compound-treated castor leaves assessed as pupal mortality at 5 ug/cm2 relative to control
Earias vittella [30] = assay: Insecticidal activity against third-instar larval stage of Earias vitella assessed as total larval duration time at 10 ug/cm3 administered through artificial diet containing Abelmoschus esculentus seed powder (reference value: 8.2 +/- 0.48 days)
Earias vittella [31] = assay: Insecticidal activity against adult Earias vitella assessed as adult emergence at 5 ug/cm3 administered through artificial diet containing Abelmoschus esculentus seed powder (reference value: 88%)
Earias vittella [32] = assay: Insecticidal activity against female adult Earias vitella assessed as adult longevity time at 10 ug/cm3 administered through artificial diet containing Abelmoschus esculentus seed powder (reference value: 8.6 +/- 0.48 days)
Spodoptera litura [33] = assay: Insecticidal activity against female adult Spodoptera litura in compound-treated castor leaves assessed as adult longevity time at 10 ug/cm2 (reference value: 10 +/- 0.63 days)
Spodoptera litura [34] = assay: Insecticidal activity against third-instar larval stage of Spodoptera litura in compound-treated castor leaves assessed as total larval duration time at 10 ug/cm2 (reference value: 12.4 +/- 0.48 days)
Earias vittella [35] = assay: Insecticidal activity against female adult Earias vitella assessed as adult longevity time at 5 ug/cm3 administered through artificial diet containing Abelmoschus esculentus seed powder (reference value: 8.6 +/- 0.48 days)
Earias vittella [36] = assay: Insecticidal activity against male adult Earias vitella assessed as adult longevity time at 5 ug/cm3 administered through artificial diet containing Abelmoschus esculentus seed powder (reference value: 8.2 +/- 0.4 days)
Earias vittella [37] = assay: Insecticidal activity against pupal stage of Earias vitella assessed as pupal weight at 10 ug/cm3 administered through artificial diet containing Abelmoschus esculentus seed powder (reference value: 88.2 +/- 4.01 mg)
Spodoptera litura [38] = assay: Insecticidal activity against adult Spodoptera litura in compound-treated castor leaves assessed as adult emergence at 5 ug/cm2 relative to control
Spodoptera litura [39] = assay: Insecticidal activity against pupal stage of Spodoptera litura in compound-treated castor leaves assessed as pupal duration time at 5 ug/cm2 (reference value: 9.2 +/- 0.74 days)
Spodoptera litura [40] = assay: Insecticidal activity against pupal stage of Spodoptera litura in compound-treated castor leaves assessed as pupal weight at 5 ug/cm2 (reference value: 302.4 +/- 5.9 mg)
Spodoptera littoralis = assay: Antifeedant activity against Spodoptera littoralis assessed as decrease in diet consumption at 50 ppm after 2 hr by leaf disk assay relative to control; set-up: scale not given: the % may be the effect or the level left

CC(=O)OC[C@@]12[C@@H](OC(C)=O)C[C@@H](C)[C@](C)([C@@H]3C[C@H]4C=CO[C@H]4O3)[C@H]1C[C@@H](O)[C@H](OC(=O)C(C)(C)OC(C)=O)[C@]21CO1 [CLERODENDRIN C]
mortality (Earias vittella [1]): 22.5% | mortality (Earias vittella [2]): 8% | Time (Earias vittella [3]): 8.4 days | Time (Earias vittella [4]): 7.8 days | Activity (Earias vittella [5]): 69 mg | Activity (Spodoptera litura [6]): 69.6% | Activity (Earias vittella [7]): 8% | Time (Spodoptera litura [8]): 12.5 days | Activity (Spodoptera litura [9]): 65% | Activity (Earias vittella [10]): 70.5% | Time (Earias vittella [11]): 7.2 days | Activity (Spodoptera litura [12]): 282.2 mg | mortality (Earias vittella [13]): 20% | Activity (Spodoptera litura [14]): 56% | mortality at 5 µg/cm2 (Spodoptera litura [15]): 12.5% | mortality (Earias vittella [16]): 4% | Activity (Earias vittella [17]): 31% | Time (Spodoptera litura [18]): 9.2 days | Activity (Earias vittella [19]): 4% | Activity (Spodoptera litura [20]): 8% | Time (Spodoptera litura [21]): 10.6 days | Activity (Earias vittella [22]): 41.54% | mortality at 10 µg/cm2 (Spodoptera litura [23]): 22.7% | Time (Spodoptera litura [24]): 8.9 days | Activity (Spodoptera litura [25]): 4% | mortality at 10 µg/cm2 (Spodoptera litura [26]): 14% | Time (Spodoptera litura [27]): 8.5 days | Time (Earias vittella [28]): 6.8 days | mortality at 5 µg/cm2 (Spodoptera litura [29]): 20.2% | Time (Earias vittella [30]): 8.2 days | Activity (Earias vittella [31]): 76% | Time (Earias vittella [32]): 7.2 days | Time (Spodoptera litura [33]): 8.2 days | Time (Spodoptera litura [34]): 12.5 days | Time (Earias vittella [35]): 7.6 days | Time (Earias vittella [36]): 7 days | Activity (Earias vittella [37]): 66.2 mg | Activity (Spodoptera litura [38]): 76% | Time (Spodoptera litura [39]): 10 days | Activity (Spodoptera litura [40]): 289.8 mg

CC(=O)OC[C@@]12[C@@H](OC(C)=O)C[C@@H](C)[C@](C)([C@@H]3C[C@H]4C=CO[C@H]4O3)[C@H]1CCC[C@]21CO1 [CLERODIN]
mortality (Earias vittella [1]): 32% | Activity (Spodoptera littoralis): 100% | mortality (Earias vittella [2]): 8% | Time (Earias vittella [3]): 9.4 days | Time (Earias vittella [4]): 8 days | Activity (Earias vittella [5]): 60.4 mg | Activity (Spodoptera litura [6]): 63.2% | Activity (Earias vittella [7]): 8% | Time (Spodoptera litura [8]): 14.3 days | Activity (Spodoptera litura [9]): 80% | Activity (Earias vittella [10]): 60% | Time (Earias vittella [11]): 7.2 days | Activity (Spodoptera litura [12]): 250.2 mg | mortality (Earias vittella [13]): 28.5% | Activity (Spodoptera litura [14]): 72% | mortality at 5 µg/cm2 (Spodoptera litura [15]): 24.5% | mortality (Earias vittella [16]): 4% | Activity (Earias vittella [17]): 62.87% | Time (Spodoptera litura [18]): 8.4 days | Activity (Earias vittella [19]): 4% | Activity (Spodoptera litura [20]): 9.6% | Time (Spodoptera litura [21]): 11.6 days | Activity (Earias vittella [22]): 72.13% | mortality at 10 µg/cm2 (Spodoptera litura [23]): 27% | Time (Spodoptera litura [24]): 8 days | Activity (Spodoptera litura [25]): 8% | mortality at 10 µg/cm2 (Spodoptera litura [26]): 35.2% | Time (Spodoptera litura [27]): 8 days | Time (Earias vittella [28]): 6.4 days | mortality at 5 µg/cm2 (Spodoptera litura [29]): 27% | Time (Earias vittella [30]): 9.9 days | Activity (Earias vittella [31]): 68.6% | Time (Earias vittella [32]): 6.6 days | Time (Spodoptera litura [33]): 7 days | Time (Spodoptera litura [34]): 14.8 days | Time (Earias vittella [35]): 6.8 days | Time (Earias vittella [36]): 6.6 days | Activity (Earias vittella [37]): 58 mg | Activity (Spodoptera litura [38]): 64% | Time (Spodoptera litura [39]): 10.9 days | Activity (Spodoptera litura [40]): 270.2 mg
